Assays:
TGF-beta receptor type-1 = molecular target: T1, TGF-beta receptor type-1 (Homo sapiens, UniProt P36897); test: Inhibition of GST-fused recombinant human ALK5 expressed in baculovirus-infected insect Sf9 cells using casein as substrate by radioisotope-based assay
T1 sequence (P36897 whole entry): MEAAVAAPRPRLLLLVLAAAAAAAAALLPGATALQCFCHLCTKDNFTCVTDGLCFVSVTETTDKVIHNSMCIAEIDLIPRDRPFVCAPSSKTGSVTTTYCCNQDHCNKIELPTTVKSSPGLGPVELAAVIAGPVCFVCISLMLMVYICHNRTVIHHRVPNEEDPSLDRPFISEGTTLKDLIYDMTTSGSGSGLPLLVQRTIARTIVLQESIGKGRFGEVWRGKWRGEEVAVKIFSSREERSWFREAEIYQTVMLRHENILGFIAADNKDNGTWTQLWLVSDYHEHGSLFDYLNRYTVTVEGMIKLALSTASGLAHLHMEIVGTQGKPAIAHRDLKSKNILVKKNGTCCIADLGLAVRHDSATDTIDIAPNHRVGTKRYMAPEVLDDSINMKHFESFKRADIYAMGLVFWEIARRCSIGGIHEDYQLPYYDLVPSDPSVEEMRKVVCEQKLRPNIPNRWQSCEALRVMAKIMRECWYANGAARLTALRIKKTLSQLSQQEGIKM

Homo sapiens = organism: Homo sapiens; test: Selectivity index, ratio of IC50 for recombinant human p38-alpha to IC50 for GST-fused recombinant human ALK5
Procedure, shortened: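 Ratio of p38α IC50 to ALK5 IC50. ALK5 was a human recombinant GST-fusion protein expressed in Sf9 insect cells via baculovirus. p38α was […] human recombinant protein expressed in E. coli and purified on Ni-NTA agarose. Both were run in a radioisotopic ³³P protein kinase assay (³³PanQinase), with casein as the ALK5 substrate and ATF2 as the p38α substrate.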

[1] = molecular target: Mitogen-activated protein kinase 14 (Homo sapiens, UniProt Q16539); test: Inhibition of recombinant human p38-alpha expressed in Escherichia coli using ATF2 as substrate by radioisotope-based assay
Chain of Mitogen-activated protein kinase 14 (Q16539 whole entry, the tested form may be a part): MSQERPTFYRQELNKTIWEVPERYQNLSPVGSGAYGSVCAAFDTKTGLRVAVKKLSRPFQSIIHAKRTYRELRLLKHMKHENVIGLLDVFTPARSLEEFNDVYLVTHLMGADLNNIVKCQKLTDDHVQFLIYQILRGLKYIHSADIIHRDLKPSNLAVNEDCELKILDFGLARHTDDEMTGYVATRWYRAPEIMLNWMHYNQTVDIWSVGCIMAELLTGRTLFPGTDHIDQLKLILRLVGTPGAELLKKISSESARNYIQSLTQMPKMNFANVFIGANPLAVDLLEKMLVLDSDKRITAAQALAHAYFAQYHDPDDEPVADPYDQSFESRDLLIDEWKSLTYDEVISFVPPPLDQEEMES

[2] = molecular target: T2, TGF-beta receptor type-1 (Homo sapiens) (UniProt P36897); test: Potency index, ratio of SB-505124 IC50 to compound IC50 for GST-fused recombinant human ALK5 expressed in baculovirus-infected insect Sf9 cells
T2 sequence (whole entry): T1 sequence (P36897 whole entry)

Plasma [3] = test: Retention time of the compound in rat plasma treated with [14C]-EW-7197, po by LC-MS analysis; type: ADME, organism-based
[4] = Drug level in rat urine treated with [14C]-EW-7197, po by LC-MS analysis; type: ADME, organism-based; conditions: in vivo
[5] = Drug level in rat feces treated with [14C]-EW-7197, po by LC-MS analysis; type: ADME, organism-based; conditions: in vivo
[6] = Drug level in rat bile treated with [14C]-EW-7197, po by LC-MS analysis; type: ADME, organism-based; conditions: in vivo
[7] = Retention time of the compound in rat bile treated with [14C]-EW-7197, po by LC-MS analysis; type: ADME, organism-based
[8] = Drug metabolism in po dosed rat bile assessed as formation of 4-([1,2,4]triazolo[1,5-a]pyridin-6-yl)-5-(6-methylpyridin-2-yl)-1H-imidazole-2-carbaldehyde by LC-MS analysis; type: ADME, organism-based; conditions: in vivo
[9] = Drug metabolism in po dosed rat feces assessed as formation of (4-([1,2,4]triazolo[1,5-a]pyridin-6-yl)-5-(6-methylpyridin-2-yl)-1H-imidazol-2-yl)methanol by LC-MS analysis; type: ADME, organism-based; conditions: in vivo
Plasma [10] = test: Drug metabolism in po dosed rat plasma assessed as formation of 4-([1,2,4]triazolo[1,5-a]pyridin-6-yl)-5-(6-methylpyridin-2-yl)-1H-imidazole-2-carboxylic acid by LC-MS analysis; type: ADME, organism-based; conditions: in vivo
Plasma [11] = test: Drug metabolism in po dosed rat plasma assessed as formation of 4-([1,2,4]triazolo[1,5-a]pyridin-6-yl)-5-(6-methylpyridin-2-yl)-1H-imidazole-2-carbaldehyde by LC-MS analysis; type: ADME, organism-based; conditions: in vivo
Plasma [12] = test: Drug metabolism in po dosed rat plasma assessed as formation of (4-([1,2,4]triazolo[1,5-a]pyridin-6-yl)-5-(6-methylpyridin-2-yl)-1H-imidazol-2-yl)methanol by LC-MS analysis; type: ADME, organism-based; conditions: in vivo
[13] = Drug metabolism in po dosed rat urine assessed as formation of (4-([1,2,4]triazolo[1,5-a]pyridin-6-yl)-5-(6-methylpyridin-2-yl)-1H-imidazol-2-yl)methanol by LC-MS analysis; type: ADME, organism-based; conditions: in vivo
[14] = Drug metabolism in po dosed rat bile assessed as formation of 4-([1,2,4]triazolo[1,5-a]pyridin-6-yl)-5-(6-methylpyridin-2-yl)-1H-imidazole-2-carboxylic acid by LC-MS analysis; type: ADME, organism-based; conditions: in vivo
[15] = Drug metabolism in po dosed rat urine assessed as formation of 4-([1,2,4]triazolo[1,5-a]pyridin-6-yl)-5-(6-methylpyridin-2-yl)-1H-imidazole-2-carboxylic acid by LC-MS analysis; type: ADME, organism-based; conditions: in vivo
[16] = Drug metabolism in po dosed rat feces assessed as formation of 4-([1,2,4]triazolo[1,5-a]pyridin-6-yl)-5-(6-methylpyridin-2-yl)-1H-imidazole-2-carbaldehyde by LC-MS analysis; type: ADME, organism-based; conditions: in vivo
[17] = Drug metabolism in po dosed rat feces assessed as formation of 4-([1,2,4]triazolo[1,5-a]pyridin-6-yl)-5-(6-methylpyridin-2-yl)-1H-imidazole-2-carboxylic acid by LC-MS analysis; type: ADME, organism-based; conditions: in vivo
Plasma [18] = test: Retention time of the compound in po dosed rat plasma by LC-MS analysis; type: ADME, organism-based; conditions: in vivo
[19] = Drug metabolism in po dosed rat urine assessed as formation of 4-([1,2,4]triazolo[1,5-a]pyridin-6-yl)-5-(6-methylpyridin-2-yl)-1H-imidazol-2-ol by LC-MS analysis; type: ADME, organism-based; conditions: in vivo
Plasma [20] = test: Drug level in rat plasma treated with [14C]-EW-7197, po by LC-MS analysis; type: ADME, organism-based; conditions: in vivo
[21] = Retention time of the compound in rat urine treated with [14C]-EW-7197, po by LC-MS analysis; type: ADME, organism-based

Compound | IC50 (TGF-beta receptor type-1) | Ratio IC50 (Homo sapiens) | IC50 [1] | other results
Cc1cccc(-c2[nH]c(CNC(=O)c3cccc(C(N)=O)c3)nc2-c2ccc3ncnn3c2)n1 | 0.106 µM | > 94 | > 10 µM | 
Cc1cccc(-c2[nH]c(CNC(=S)c3ccccc3F)nc2-c2ccc3ncnn3c2)n1 | 0.027 µM | 39 | 1.05 µM | 
Cc1cccc(-c2nn(CC(=O)Nc3ccccc3F)cc2-c2ccc3ncnn3c2)n1 | 0.085 µM | > 118 | > 10 µM | 
Cc1cccc(-c2nn(CC(=S)Nc3cccc(C#N)c3)cc2-c2ccc3ncnn3c2)n1 | 0.018 µM | 284 | 5.11 µM | Ratio IC50 [2]: 3
Cc1cccc(-c2[nH]c(C(=O)O)nc2-c2ccc3ncnn3c2)n1 |  |  |  | Retention_time (Plasma [3]): 24.43 min; Drug metabolism [4]: metabolite_detected; Drug metabolism [5]: metabolite_detected; Drug metabolism [6]: metabolite_detected
Cc1cccc(-c2[nH]c(O)nc2-c2ccc3ncnn3c2)n1 |  |  |  | Drug metabolism [4]: metabolite_detected; Retention_time [7]: 54.56 min
Cc1cccc(-c2nn(CC(=O)Nc3cccc(C(N)=O)c3)cc2-c2ccc3ncnn3c2)n1 | 0.036 µM | > 278 | > 10 µM | 
Cc1cccc(-c2nn(CC(=S)Nc3ccccc3F)cc2-c2ccc3ncnn3c2)n1 | 0.029 µM | 180 | 5.21 µM | 
Cc1cccc(-c2[nH]c(CN)nc2-c2ccc3ncnn3c2)n1 |  |  |  | Retention_time [7]: 68.77 min
Cc1cccc(-c2[nH]c(CNC(=S)c3cccc(C#N)c3)nc2-c2ccc3ncnn3c2)n1 | 0.036 µM | 41 | 1.49 µM | 
Cc1cccc(-c2[nH]c(CNc3ccccc3F)nc2-c2ccc3ncnn3c2)n1 [VACTOSERTIB] |  |  |  | Drug metabolism [8]: metabolite_detected; Drug metabolism [9]: metabolite_detected; Drug metabolism (Plasma [10]): metabolite_detected; Drug metabolism (Plasma [11]): metabolite_detected; Drug metabolism (Plasma [12]): metabolite_detected; Drug metabolism [13]: metabolite_detected; Drug metabolism [14]: metabolite_detected; Drug metabolism [15]: metabolite_detected; Drug metabolism [16]: metabolite_detected; Drug metabolism [17]: metabolite_detected; Retention_time (Plasma [18]): 71.53 min; Drug metabolism [19]: metabolite_detected
Cc1cccc(-c2nn(CC(=O)Nc3ccccc3)cc2-c2ccc3ncnn3c2)n1 | 0.078 µM | > 128 | > 10 µM | 
Cc1cccc(-c2[nH]c(CNC(=S)c3cccc(C(N)=O)c3)nc2-c2ccc3ncnn3c2)n1 | 0.022 µM | 129 | 2.83 µM | 
Cc1cccc(-c2[nH]c(C=O)nc2-c2ccc3ncnn3c2)n1 |  |  |  | Drug metabolism [5]: metabolite_detected; Drug metabolism (Plasma [20]): metabolite_detected; Drug metabolism [6]: metabolite_detected; Retention_time [21]: 62.37 min
Cc1cccc(-c2nn(CC(=O)Nc3cccc(C#N)c3)cc2-c2ccc3ncnn3c2)n1 | 0.027 µM | > 370 | > 10 µM | 
Cc1cccc(-c2[nH]c(CO)nc2-c2ccc3ncnn3c2)n1 |  |  |  | Drug metabolism [4]: metabolite_detected; Retention_time [7]: 53.65 min; Drug metabolism [5]: metabolite_detected; Drug metabolism (Plasma [20]): metabolite_detected
Cc1cccc(-c2[nH]c(CNC(=O)c3cccc(C#N)c3)nc2-c2ccc3ncnn3c2)n1 | 0.09 µM | > 111 | > 10 µM | 
Cc1cccc(-c2[nH]c(Cc3cccc(C(N)=O)c3)nc2-c2ccc3nccnc3c2)n1 |  | 28 |  | 

Further lines, with some results ahead:

IC50 (TGF-beta receptor type-1) | Ratio IC50 (Homo sapiens) | IC50 [1] | Compound | other results
0.057 µM | > 175 | > 10 µM | Cc1cccc(-c2[nH]c(CNC(=O)c3ccccc3)nc2-c2ccc3ncnn3c2)n1 | 
0.048 µM | 79 | 3.77 µM | Cc1cccc(-c2[nH]c(CNC(=S)c3ccccc3)nc2-c2ccc3ncnn3c2)n1 | 
0.037 µM | > 270 | > 10 µM | Cc1cccc(-c2[nH]c(CNC(=O)c3ccccc3F)nc2-c2ccc3ncnn3c2)n1 | 

Source: ChEMBL document CHEMBL3259570, “4-([1,2,4]Triazolo[1,5-a]pyridin-6-yl)-5(3)-(6-methylpyridin-2-yl)imidazole and -pyrazole derivatives as potent and selective inhibitors of transforming growth factor-β type I receptor kinase” (Bioorg Med Chem, 2014)
